Assay outcomes as filed in PubChem.
TRPC4 block: inhibitors of mouse TRPC4 channel, primary screen, Fluo4 calcium, HEK293 TRPC4beta/mu-opioid cells; AID 2247, 2010; hit rate 0.39% among 300,000; DAMGO-evoked Fluo4 calcium flux; active compounds read low; B-score at 10 µM; Short transient receptor potential channel 4 (Mus musculus), Q9QUQ5;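 active = B-score over 3 SD under the library average, no early fluorescence shift, positive overall ratio signal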
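Assay system – HEK293 line stably carrying TRPC4beta and mu-opioid receptor · Doses – single dose · Detection – Fluo4 calcium-dye fluorescence, kinetic read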
TRPC6 inh: mouse TRPC6 channel inhibitors, primary screen, cell-based, HEK293, membrane potential dye; Short transient receptor potential channel 6 (Mus musculus), Q61143; hit rate 1.1% among 310,000; B-score at 10 µM; ACh-evoked depolarization; active compounds read low;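 active = B-score under library mean minus 3 SD, initial fluorescence not abnormally high, positive integrated signal ratio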;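 note: B-score derived from integrated fluorescence ratio over the kinetic read; more negative B-score means stronger inhibition of depolarization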
Target sequence (Q61143 whole entry, looked up): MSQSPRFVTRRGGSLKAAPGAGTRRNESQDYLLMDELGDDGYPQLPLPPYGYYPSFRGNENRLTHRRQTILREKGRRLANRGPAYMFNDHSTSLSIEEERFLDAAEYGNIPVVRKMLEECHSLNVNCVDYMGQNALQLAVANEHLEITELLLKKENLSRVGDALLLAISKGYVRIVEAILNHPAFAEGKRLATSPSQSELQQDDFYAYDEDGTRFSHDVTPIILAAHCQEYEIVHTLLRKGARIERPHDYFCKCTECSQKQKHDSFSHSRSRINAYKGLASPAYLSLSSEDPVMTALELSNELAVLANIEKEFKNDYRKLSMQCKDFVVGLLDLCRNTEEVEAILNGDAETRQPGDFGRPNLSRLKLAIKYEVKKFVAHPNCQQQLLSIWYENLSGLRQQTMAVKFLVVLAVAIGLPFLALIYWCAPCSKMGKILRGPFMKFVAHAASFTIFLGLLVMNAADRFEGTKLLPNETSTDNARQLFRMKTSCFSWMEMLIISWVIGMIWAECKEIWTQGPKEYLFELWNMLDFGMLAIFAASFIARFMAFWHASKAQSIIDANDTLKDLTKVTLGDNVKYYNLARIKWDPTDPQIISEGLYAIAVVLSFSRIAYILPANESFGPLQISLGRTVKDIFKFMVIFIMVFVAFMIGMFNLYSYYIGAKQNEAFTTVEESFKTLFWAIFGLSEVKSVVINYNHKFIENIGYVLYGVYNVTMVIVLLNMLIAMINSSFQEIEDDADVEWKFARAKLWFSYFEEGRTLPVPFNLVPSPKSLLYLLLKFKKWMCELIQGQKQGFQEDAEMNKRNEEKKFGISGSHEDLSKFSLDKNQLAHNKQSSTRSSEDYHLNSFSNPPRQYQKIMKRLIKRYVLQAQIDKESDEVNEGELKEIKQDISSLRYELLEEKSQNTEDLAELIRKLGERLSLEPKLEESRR
TRPC6 act: mouse TRPC6 channel activators, primary screen, cell-based, HEK293, membrane potential dye | HEK293-TRPC6 membrane potential dye fluorescence; active compounds read high | Short transient receptor potential channel 6 (Mus musculus), Q61143 | AID 2550, 2010 | B-score at 10 µM | hit rate 0.13% among 310,000;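 active = B-score of the integrated fluorescence ratio above library mean plus 3 SD, and starting fluorescence ratio within library mean plus 5 SD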;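 note: higher score means more depolarization so channel activation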
TRPC4 agonist: activators of mouse TRPC4 channel, primary screen, Fluo4 calcium, HEK293 TRPC4beta/mu-opioid cells; AID 2237, 2010; Fluo4 calcium fluorescence; active compounds read high; hit rate 0.49% among 310,000; Short transient receptor potential channel 4 (Mus musculus), Q9QUQ5; B-score at 10 µM;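 active = B-score above 5 SD of library B-scores, and initial fluorescence ratio not above library mean plus 5 SD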;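 note: positive B-score marks a calcium rise read as TRPC4 activation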
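System – HEK293 cells stably co-expressing mouse TRPC4beta and mu-opioid receptor · Signal – Fluo4 calcium-sensitive dye fluorescence, kinetic, 1 Hz baseline · Benchmarks – buffer (low) and maximal DAMGO (high) · Read-out – B score of integrated fluorescence ratio per well · Incubation – dye loading 45 min room temperature, 110 s kinetic read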
TRPC4 potent: positive allosteric modulators of TRPC4, primary screen, cell-based, mouse TRPC4beta, HEK293 mu-opioid, Fluo-4 calcium; Short transient receptor potential channel 4 (Mus musculus), Q9QUQ5; DAMGO EC20, Fluo-4 Ca2+ flux; active compounds read high; B-score at 10 µM; hit rate 0.42% among 310,000; AID 2227, 2009;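 active = B-score of calcium response area above 5 SD of library B-scores, with initial fluorescence ratio within 5 SD of library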;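 note: B-score of integrated fluorescence ratio over time as area under calcium response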
An asterisk follows results filed as active; i = inactive. Hits are enriched below; roughly 2.3% of the tested compounds scored in any of these assays.

SMILES | TRPC4 block | TRPC6 inh | TRPC6 act | TRPC4 agonist | TRPC4 potent
COc1ccc(S(=O)(=O)N2CCC(C(=O)NCCC(=O)Nc3cccc(Cl)c3)CC2)cc1 | i | i | i | i | i
COC(=O)CSc1nnc(-c2sc3cc(OC)ccc3c2Cl)n1C | -6* | i | i | i | i
CC(=O)N1CCN(c2ccc(NC(=O)c3cccc([N+](=O)[O-])c3)cc2)CC1 | i | i | i | i | i
COc1ccc(/C=C/CN2CCC(n3nccc3NC(=O)C3CCCC3)CC2)cc1 | i | i | i | i | i
COc1ccc(/C=C/C(=O)Nc2cccnc2Cl)cc1 | i | i | i | i | i
Cc1cc(Nc2ccc(C)c(C)c2)c2ccccc2n1 | -6* | i | i | i | i
COCCn1c(SCC(=O)Nc2ccc(S(=O)(=O)N3CCOCC3)cc2)nc2ccccc21 | i | i | i | i | 31*
CCc1cccc(C)c1NC(=S)N(CCN(C)C)C(C)c1cccnc1 (stereo not drawn) | i | i | i | i | i
COc1ccc(CCC(=O)Nc2cc(Cl)ccc2N2CCN(C)CC2)cc1 | i | i | i | i | 12*
S=C(NCCc1ccccn1)Nc1cccc(Cl)c1 | i | i | i | i | i
Cc1nn(C(C)C)c(C)c1CN1CCCC(C(=O)c2cccc(OC(C)C)c2)C1 (stereo not drawn) | i | -8.25* | i | i | i
Cc1ccc(C(=O)NNC(=O)C2CSC3(C)CCC(=O)N23)cc1 (stereo not drawn) | i | i | i | i | 24*
CC1=C(C(=O)NCc2ccccc2)C(c2cc(Br)cc(Br)c2OC(C)C)NC(=O)N1 (stereo not drawn) | i | i | i | i | 17*
Cc1cccc(N2C(=NC(=O)c3ccccc3)SC3CS(=O)(=O)CC32)c1 (stereo not drawn) | i | i | i | i | i
CCOC(=O)C1(Cc2ccccc2)CCN(Cc2cn[nH]c2-c2ccccc2)CC1 | i | i | i | 126* | i
COc1ccc(CN=C2NN=C(c3ccc(Cl)cc3)CS2)cc1 | -6* | i | i | i | i
Nc1nc(Cl)nc2c1ncn2[C@@H]1O[C@H](CO)[C@@H](O)[C@H]1O | i | i | i | 50* | i
O=C(COCC(=O)Nc1cccc(C(F)(F)F)c1)Nc1cccc(C(F)(F)F)c1 | i | i | i | i | i
Cc1onc(-c2ccccc2Cl)c1C(=O)Nc1ccc(S(=O)(=O)N2CCCC2)cc1 | i | i | i | i | 10*
CCOC(=O)C1(Cc2cccc(OC)c2)CCN(Cc2ccc3c(c2)OCCO3)CC1 | i | i | i | 56* | i
Cc1ccnc(NC(=O)Cn2cc([N+](=O)[O-])cn2)c1 | -8* | i | i | i | i
Cc1cc(OCCN2CCCC2)ccc1[N+](=O)[O-] | i | i | i | i | 30*
COc1cccc(CNC(=O)CSc2nc3ccc(C)cc3[nH]2)c1 | i | i | i | i | i
Oc1ccc(/C=N/NC(=S)Nc2cccnc2)c(O)c1O | i | i | i | i | i
Cc1cc(F)ccc1S(=O)(=O)N1CCCOC1CNC(=O)C(=O)NCc1ccncc1 (stereo not drawn) | i | i | i | i | i
SMILES | TRPC4 block | TRPC6 inh | TRPC6 act | TRPC4 agonist | TRPC4 potent
CN1CCCC(OC(=O)c2cccc(Cl)c2)C1 (stereo not drawn) | i | i | i | 45* | 12*
CCn1c(NCc2c[nH]c3ccccc23)nc2ccccc21 | -8* | i | i | i | i
O=C(CC1C(=O)NCCN1Cc1ccccc1C(F)(F)F)NCCc1ccccn1 (stereo not drawn) | i | i | i | 116* | i
O=C(COc1ccc(Cl)cc1Cl)N1CCN(c2ccccn2)CC1 | i | i | i | i | i
Cc1cc(N2CCOCC2)nc(N2CCOCC2)n1 | i | i | i | i | i
COc1cc(CNCCc2ccc(F)cc2)ccc1OCc1ccc(Cl)nc1 | -6* | i | i | i | i
C/C(=N/NC(=O)c1ccc(Cn2cccn2)o1)c1cccc(NC(=O)c2ccncc2)c1 | -6* | i | i | 62* | i
CC[C@@H](C(=O)[C@@H](C)[C@@H](O)[C@H](C)CCc1ccc(C)c(O)c1C(=O)O)[C@H]1O[C@](CC)([C@H]2CC[C@](O)(CC)[C@H](C)O2)C[C@@H]1C | i | i | i | 160* | i
CCCCCCCCNC1=CC(=O)CC(C)(C)C1 | i | i | i | i | i
CC(C)C1NC(C(=O)O)Cc2c1[nH]c1ccccc21 (stereo not drawn) | -7* | i | i | i | i
Cc1ccc(NC(=O)CCc2ccc(C)o2)cc1 | i | i | i | i | i
COc1cccc(CN2CCN(C3CCN(c4ccccc4F)CC3)CC2CCO)c1 (stereo not drawn) | -5* | i | i | i | i
CC(=O)c1ccc(OCC(=O)Nc2ccccc2C(=O)NC2CC2)cc1 | i | i | i | i | i
O=C(CCCSc1nc2ccccc2[nH]1)NCc1ccccc1Cl | -8* | i | i | i | i
O=C1CCC(C(=O)N2CCN(c3ccccc3)CC2)CN1CC1CCCCC1 (stereo not drawn) | i | i | i | i | i
CCOc1ccc(CCNC(=O)CCc2nnc3ccc(N4CCCCC4)nn23)cc1OCC | i | i | i | i | i
NC(=S)Nc1cccc(O)c1 | i | i | i | i | i
COc1ccc(-c2nn(-c3ccccc3C)cc2CNC(C)Cn2cncn2)cc1F (stereo not drawn) | i | i | i | i | i
COc1ccc(NC(C)=O)cc1NC(C)C(=O)Nc1cc(C(F)(F)F)ccc1N1CCOCC1 (stereo not drawn) | i | i | i | i | 27*
Cc1ccccc1OCCCCc1c(C)n[nH]c1C | -6* | i | i | i | i
Cc1cc2oc(C(=O)N(Cc3ccco3)C3CCS(=O)(=O)C3)cc(=O)c2cc1Cl (stereo not drawn) | i | i | i | i | 82*
Cc1cc(C)c(C)c(OC(=O)c2sc(Cl)nc2C)c1 | i | i | i | i | i
CCCCC12CN3CC(C)(CN(C1)C31C(=O)N(C)c3ccc(C)cc31)C2=O (stereo not drawn) | i | i | i | i | i
COc1ccccc1-c1ccc(/C=C2/C=C(C)OC2=O)o1 | i | i | i | i | i
